KCNQ1 block: blocks the human KCNQ1 potassium channel. AID 2642. CHO-K1 KCNQ1, FluxOR thallium flux fluorescence; active compounds read high. B-score at 10 µM. 310,000 tested, 1.3% active;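 active = compounds whose thallium flux B-score, printed positive for inhibition, exceeds three library SD while starting fluorescence stays within three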;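 note: channel opened by potassium depolarization with thallium stimulus after 20 min compound exposure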
KCNQ1 pot: potentiates or activates the human KCNQ1 potassium channel. P51787. CHO-K1 KCNQ1, thallium flux FluxOR fluorescence; active compounds read high. B-score at 10 µM. 310,000 tested, 0.35% active. AID 2648;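 active = fluorescence ratio B-score, a plate-corrected score, at least three library SD, with initial intensity B-score within 5 SD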
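Material: CHO-K1 cells stably expressing KCNQ1. Medium: assay buffer for compound exposure, DMSO matched across wells. Reagent: K+/Tl+ depolarizing stimulus. Compound dosing: single-concentration screen. Times: 37 °C overnight plating, 90-min dark dye load, 20-min compound pretreatment. Technique: FluxOR Tl+ flux fluorescence.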
hERG rescue: hERG (human) protection from proarrhythmic block; activation (rescue from dofetilide block), less the hit threshold, % at 10 µM; CHO-hERG, FluxOR thallium flux, dofetilide IC70 present; AID 1511; 310,000 tested, 0.51% active;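 active = activation above the mean of controls blocked by dofetilide plus 5 SD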;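 note: thallium influx through hERG after potassium depolarization seen as dye fluorescence rise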
KCC2 mod: modulates chloride dependent transport by human KCC2. Q9H2X9. KCC2 cells, thallium flux FluoZin-2 fluorescence. B-score of Tl+ flux slope (higher = more flux/activation; lower = inhibition) at 10 µM. 190,000 tested, 2.2% active. AID 1456;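 active = thallium flux slope and its plate-corrected score both differing from the plate sample mean at a set confidence after two filtering rounds, in either direction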;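 note: slope of fluorescence scaled to starting intensity during 10 to 20 s after thallium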
KCNK9 inh: blocks the human KCNK9 two-pore domain potassium channel. Q9NPC2. HEK293 KCNK9, FluxOR thallium flux fluorescence; active compounds read low. B-score at 10 µM. 310,000 tested, 1.2% active. AID 488922;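 active = ratio B-score over 3 SD below the library mean, with starting fluorescence within 5 SD of its mean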;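 note: negative B-score means less thallium flux so channel inhibition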
KCNK3 block: human KCNK3 channel inhibition, primary screen | AID 602410 | CHO-KCNK3 thallium flux, FluxOR fluorescence; active compounds read low | B-score at 10 µM | 340,000 tested, 0.84% active;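 active = B-score under library mean minus 4 SD, starting fluorescence ratio at most library mean plus 5 SD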;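 note: more negative B-score means stronger inhibition of thallium flux through KCNK3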
KCC2 sec1: KCC2 (human) modulation, secondary assay. shares compounds with KCC2 mod. HEK293-KCC2, thallium flux, FluoZin2 fluorescence; active compounds read high. normalised thallium flux (F/F0 slope) at 10 µM. 3,700 tested, 15% active. AID 1713;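 active = thallium flux slope above the same plate's solvent-only control mean plus 3 SD; inconclusive = the two replicate wells disagree; inactive = no significant difference from solvent-only control wells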
KCC2 bumet counter: thallium flux persisting under bumetanide in KCC2 cells, counter-screen secondary assay | normalized thallium flux at 10 µM | 3,700 tested, 49% active | HEK293-KCC2 + bumetanide/ouabain, thallium flux FluoZin2; active compounds read high | shares compounds with KCC2 mod;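 active = thallium entry rate above the same plate's blocked-transporter control wells by more than 3 SD; inconclusive = the two repeat wells disagree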;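 note: raw slope of fluorescence over initial fluorescence between 10 and 20 s after thallium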
KCC2 sec2: KCC2 (human) modulation, second secondary assay. shares compounds with KCC2 mod. HEK293-KCC2, thallium flux FluoZin2 fluorescence; actives lie on both sides; F/F0 rise rate, 10–20 s post-thallium. normalized thallium flux at 10 µM. AID 1715. 3,700 tested, 23% active;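 active = thallium flux slope more than 3 SD above or below the plate's solvent-only control mean, mostly below; inconclusive = the two repeat wells disagreed; inactive = no significant shift from solvent-only controls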
HEK293 Tl flux: acts in parental HEK cells, KCC2 counter-screen; 3,700 tested, 46% active; shares compounds with KCC2 mod; thallium flux rate (normalised fluorescence) at 10 µM; HEK293 parental cells, thallium flux FluoZin2, ouabain; baseline-ratio fluorescence slope, 10–20 s after thallium; AID 1716;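 active = thallium flux rate significantly above the same plate's solvent-only control wells, beyond their mean plus 3 SD; inconclusive = the two replicate wells gave conflicting results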
KCC2 ouabain: KCC2 (human) modulation, ouabain retest; 3,700 tested, 48% active; HEK293-KCC2, thallium flux FluoZin2 fluorescence; bidirectional: low = inhibitor, high = activator; AID 1717; raw Tl+ flux slope (below DMSO = inhibition, above = activation) at 10 µM; shares compounds with KCC2 mod;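 active = thallium flux slope beyond 3 SD from same-plate DMSO control mean in most replicates, usually higher, sometimes lower; inconclusive = repeat tests gave conflicting results; inactive = no significant difference from controls in most replicates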;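 note: slope of initial-normalized fluorescence between seconds 10 and 20 after thallium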
HEK counter2: acts in parental HEK cells, second KCC2 counter-screen; HEK293 parental, thallium flux FluoZin-2 fluorescence slope; AID 1718; thallium flux slope at 10 µM; shares compounds with KCC2 mod; 3,700 tested, 33% active;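 active = thallium flux slope above the same plate's solvent-control mean plus 3 SD in both duplicate wells; inconclusive = duplicate wells that disagreed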;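 note: run without ouabain in cells lacking the KCC2 cotransporter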
Hits are given with their value; n = inactive; u = inconclusive; x = no result shown. This is a sample that favours compounds with a hit; in the whole collection about 4.1% have one here.

SMILES	KCNQ1 block	KCNQ1 pot	hERG rescue	KCC2 mod	KCNK9 inh	KCNK3 block	KCC2 sec1	KCC2 bumet counter	KCC2 sec2	HEK293 Tl flux	KCC2 ouabain	HEK counter2
c1ccc2c(CCNc3ncnc4nc[nH]c34)cccc2c1	n	n	n	-3.21	n	n	n	n	n	n	0.0167	n
CC(C)(C)c1csc(NNC(=O)c2ccc(Cl)cc2)n1	n	n	n	24	n	n	n	0.03	n	0.037	0.032	0.014
CCc1cc2c(SCc3nc4sc(C(C)=O)c(C)c4c(=O)[nH]3)ncnc2s1	n	n	n	43	n	n	u	0.0555	0.0523	0.0432	0.0529	0.0404
N#CC1=C(N)C(C#N)(C#N)C(c2cccnc2)C2CCCC=C12 (stereo not drawn)	n	n	n	n	n	x	x	x	x	x	x	x
COc1cc(C(=O)NCCc2cn3ccc(C)cc3n2)cc(OC)c1OC	n	n	n	-3.41	n	n	u	u	n	n	n	n
CC(=O)N/N=C/c1cc(C)n(-c2ccc(Br)cc2)c1C	n	n	n	n	n	n	x	x	x	x	x	x
COc1cccc(CCNS(=O)(=O)CCNC(=O)c2cccc(OC)c2)c1	n	n	n	x	n	n	x	x	x	x	x	x
O=[N+]([O-])c1cnc(Sc2ccncn2)s1	n	n	n	n	n	n	x	x	x	x	x	x
ON/C=N/C(=S)Nc1ncc(C(F)(F)F)cc1Cl	n	20	14	25	n	n	n	0.052	0.058	0.048	0.052	u
Cc1ccc(S(=O)(=O)N2CCN(C(=O)COC(=O)/C=C/c3ccccc3)CC2)c(C)c1	x	x	x	x	x	n	x	x	x	x	x	x
Cc1c(C(=O)O)sc(=S)n1CCOc1ccccc1	n	n	n	x	n	n	n	n	0.0241	n	0.0149	n
NS(=O)(=O)c1ccc(CCn2c(=S)[nH]c3ccc(F)cc3c2=O)cc1	n	n	n	3.14	n	n	u	n	n	0.00926	n	0.0111
CCCNC(=O)C(=O)NCCC1=CCCCC1	n	n	n	n	n	n	x	x	x	x	x	x
Nc1ccc(C(=O)OCC(=O)N2CCc3ccccc3C2)cc1[N+](=O)[O-]	n	n	n	-5.9	n	n	n	n	0.027	u	0.012	n
CCCCn1c(-c2csc3ccccc23)n[nH]c1=S	n	n	n	4.75	n	n	n	0.0229	u	0.0204	0.0276	0.0227
Cc1cccc(N(CC(=O)NC(C)C)C(=O)CCC(=O)Nc2nccs2)c1	n	n	n	x	n	n	x	x	x	x	x	x
CN1CCN(C(=S)NC(=O)c2ccc(-c3ccccc3)cc2)CC1	n	n	n	27	n	n	0.03	0.065	u	0.034	0.036	0.038
C/C(=N\NC(=O)c1ccncc1)c1cc2ccccc2o1	n	n	n	10.9	n	n	u	0.0243	n	0.0277	0.0323	u
O=C(NC(=S)Nc1ccc2c(c1)OCCO2)c1cccc(Br)c1	n	n	n	36.8	n	n	n	0.0423	0.0435	0.0459	0.0337	0.0278
O=C(C[n+]1cccc(O)c1)NCc1ccc(Cl)cc1	n	n	n	x	n	n	x	x	x	x	x	x
N#Cc1nc(Cc2cccc3ccccc23)oc1NCCN1CCOCC1	n	n	n	-4.5	n	n	n	n	0.023	n	u	n
CCOc1cc(/C=N/Nc2nc(Nc3ccccc3)nc(N3CCCCC3)n2)ccc1OCC(=O)O	n	n	n	n	n	n	x	x	x	x	x	x
COc1ccc(CNC(=O)CS(=O)(=O)Cc2nc(-c3cccc(OC)c3)oc2C)cc1	n	n	n	x	n	n	x	x	x	x	x	x
COCCNC(=O)COc1ccc(C)cc1C	n	n	n	-4.4	n	n	n	n	n	n	n	u
CCOC(=O)C1CCCN(S(=O)(=O)c2cc3c4c(c2)CCC(=O)N4CCC3)C1 (stereo not drawn)	n	n	n	x	n	n	x	x	x	x	x	x
SMILES	KCNQ1 block	KCNQ1 pot	hERG rescue	KCC2 mod	KCNK9 inh	KCNK3 block	KCC2 sec1	KCC2 bumet counter	KCC2 sec2	HEK293 Tl flux	KCC2 ouabain	HEK counter2
Cc1cnc(NC(=O)COc2cccc3c2OC(C)(C)C3)s1	n	n	n	x	n	n	n	n	n	n	u	n
Cc1ccc2nc3c(cc2c1)CN(Cc1ccco1)C(=NCC1CCCO1)S3 (stereo not drawn)	n	n	n	3.05	n	n	n	u	n	n	n	n
CC(=O)Oc1ccc(C(=O)Nc2nnc(C)s2)cc1	n	n	n	2.43	n	n	n	n	n	n	n	u
Cc1ccc(/C=C(\CCC(=O)O)c2nc3ccccc3s2)cc1[N+](=O)[O-]	n	n	n	-6.9	n	n	n	n	0.022	0.0058	0.01	u
Cc1ccccc1N1CC(C(=O)Nc2ccc(S(=O)(=O)N3CCOCC3)cc2)CC1=O (stereo not drawn)	n	n	n	x	n	n	x	x	x	x	x	x
CSC1=NSC2=NC(=O)/C(=C\c3coc4ccccc4c3=O)C(=N)N12	x	x	x	n	x	n	x	x	x	x	x	x
O=C(CSc1nc2ccccc2c(=O)n1CC1CCCO1)NCCc1ccccc1 (stereo not drawn)	n	n	n	x	n	n	x	x	x	x	x	x
NC(=S)N=Nc1c(O)n(Cc2ccc(F)cc2)c2ccccc12	n	n	n	4.7	n	n	u	0.01	n	0.014	0.029	0.012
C[C@H]1O[C@@H](O[C@H]2CC[C@@]3(C)C(CC[C@]4(C)C3C=C[C@]35OC[C@@]6(CCC(C)(C)C[C@H]63)[C@@H](O)C[C@]54C)[C@]2(C)CO)[C@H](O)[C@@H](O[C@@H]2O[C@H](CO)[C@@H](O)[C@H](O)[C@H]2O)[C@H]1O (stereo partly drawn)	x	x	x	x	x	n	x	x	x	x	x	x
O=C(COc1ccccc1)N=C1SC2CS(=O)(=O)CC2N1Cc1ccccc1 (stereo not drawn)	n	n	n	x	n	n	x	x	x	x	x	x
O=C(CC(=O)c1ccccc1)Nc1ccc([N+](=O)[O-])cc1	x	x	x	x	x	n	x	x	x	x	x	x

High-throughput results from PubChem BioAssay.
